A short description of test [1]: RPL19A-GFP modulators, yeast TOR pathway, confirmation, cell-based, S. cerevisiae, flow cytometry, cherry picks, mother/daughter gates (AID 2270;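 active means GFP response below 50% of the DMSO control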). The note with it: S. cerevisiae RPL19A-GFP strain, 3 h, at 10 µM, stronger effect = lower value, 100 = same GFP as DMSO wells. A general note: A flow cytometer gives signals particle by particle.
Test [2] in a line: LAP4-GFP expression modulators in yeast, confirmation, cell-based, cherry picks, flow cytometry, mother/daughter gates (AID 2271;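 active means GFP response above 150% of the DMSO control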;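 further: ratio of sample to DMSO plate mean so 100% equals DMSO level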). To be noted: S. cerevisiae LAP4-GFP strain, 3 h, at 10 µM, stronger effect = higher value, 100 means same as DMSO control. Put shortly: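 Measured by: GFP by flow cytometry. Test system: GFP-fusion yeast strain. Input: yeast cells seeded at OD600 of 0.2. Timing: 30 °C, 3 h compound incubation, rotating. Buffer or medium: synthetic complete medium for yeast. Benchmarks: DMSO-only negative wells, rapamycin 400 ng/mL positive wells. Compound: 10 µM single dose.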

A short description of test [3]: modulators of MEP2-GFP levels in yeast, confirmation, S. cerevisiae, flow cytometry GFP, cherry picks (AID 2272;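 active means GFP response above 150% of the DMSO control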;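 further: ratio of well signal to plate DMSO mean so 100% equals DMSO level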). The note with it: S. cerevisiae MEP2-GFP strain, 3 h, at 10 µM, stronger effect = higher value.
Test [4] in a line: AGP1-GFP expression modulators, hit retest, confirmation, cell-based, flow cytometry, S. cerevisiae, cherry picks (AID 2273).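 Further: median GFP channel fluorescence over the whole cell population gate.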 The note with it: S. cerevisiae AGP1-GFP strain, 3 h, at 10 µM.
The nature of test [5]: modulators of CIT2-GFP expression in yeast, confirmation, S. cerevisiae, GFP fusion, cherry picks, mother/daughter gates (AID 2274). The note with it: S. cerevisiae CIT2-GFP strain, flow cytometry, 3 h, at 10 µM, stronger effect = higher value.
[6] abbreviates: measured here: daughter cell gate.
Where [7] appears, read: measured here: mother cell gate.
Setting [8] is: measured here: daughter cell gate response.
The mark [9] stands for this setting: measured here: mother cell gate response.

Active and inactive are the calls of the source.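 How the source made its calls, unless noted: active means GFP response above 150% of the DMSO level; inconclusive means fewer than 70 events counted for a yeast strain; inactive means the rest.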

The results in this text go back to PubChem BioAssay.

For `Cc1cc(O)c(C(=O)/C=C/c2cccc([N+](=O)[O-])c2)c(=O)o1`, the GFP response vs DMSO is 98.7% (inactive) in test [1], 101% in test [1] (setting [6]), 95.8% in test [1] (setting [7]) and 110% (inactive) in test [3]. For the same compound, the GFP response relative to DMSO in test [2] was 149% (inactive); in test [2] (setting [8]), 142%; in test [2] (setting [9]), 152%. Moreover, the GFP response, % of DMSO in test [4] was 107% (inactive); in test [5] it was 86.1% (inactive); in test [5] (setting [6]) it was 90.5%; in test [5] (setting [7]), 81.5%.
As to `O=C(COC(=O)/C=C/c1cccs1)Nc1nc(-c2ccccc2)cs1`, the GFP response vs DMSO in test [1] is 101% (inactive); in test [1] (setting [6]) it was 99.9%; in test [1] (setting [7]), 99.7%; in test [3], 105% (inactive). Also, the GFP response relative to DMSO in test [2] was 102% (inactive); in test [2] (setting [8]), 101%; in test [2] (setting [9]) it was 101%. Moreover, the GFP response, % of DMSO in test [4] is 93.3% (inactive); in test [5], 99.7% (inactive); in test [5] (setting [6]), 99.1%; in test [5] (setting [7]), 98.5%.
As to `Cc1cccc(C(=O)NNC(=S)NC(=O)c2ccccc2)c1`, the GFP response vs DMSO was 107% (inactive) in test [1], 110% in test [1] (setting [6]), 105% in test [1] (setting [7]) and 109% (inactive) in test [3]. Further, the GFP response relative to DMSO is 122% (inactive) in test [2], 117% in test [2] (setting [8]) and 128% in test [2] (setting [9]). In addition, the GFP response, % of DMSO is 102% (inactive) in test [4], 105% (inactive) in test [5], 116% in test [5] (setting [6]) and 99.7% in test [5] (setting [7]).
In the case of `CS(=O)(=O)N1N=C(c2ccco2)CC1c1ccc(Cl)cc1` (stereo unspecified), the GFP response vs DMSO is 101% (inactive) in test [1], 102% in test [1] (setting [6]), 101% in test [1] (setting [7]) and 104% (inactive) in test [3]. In addition, the GFP response relative to DMSO in test [2] is 96.5% (inactive); in test [2] (setting [8]), 97.9%; in test [2] (setting [9]), 94.6%. Further, the GFP response, % of DMSO is 101% (inactive) in test [4], 101% (inactive) in test [5], 100% in test [5] (setting [6]) and 100% in test [5] (setting [7]).
`O=C(c1ccc2c(c1)OCO2)N1CCN(c2ccc(F)cc2)CC1`: the GFP response vs DMSO was 103% (inactive) in test [1], 101% in test [1] (setting [6]), 102% in test [1] (setting [7]) and 102% (inactive) in test [3]. Moreover, the GFP response relative to DMSO in test [2] is 90.2% (inactive); in test [2] (setting [8]), 89.5%; in test [2] (setting [9]), 91.1%. The GFP response, % of DMSO in test [4] is 98.5% (inactive); in test [5] it was 99.1% (inactive); in test [5] (setting [6]), 96.5%; in test [5] (setting [7]), 99.8%.
For `O=[N+]([O-])c1cccc(-c2ccc(/C=N/Nc3nc(N4CCCCC4)nc(N4CCCCC4)n3)o2)c1`, the GFP response vs DMSO in test [1] is 96.8% (inactive); in test [1] (setting [6]) it was 94.3%; in test [1] (setting [7]), 98.2%; in test [3], 108% (inactive). For the same compound, the GFP response relative to DMSO in test [2] is 118% (inactive); in test [2] (setting [8]), 114%; in test [2] (setting [9]), 123%. The GFP response, % of DMSO is 105% (inactive) in test [4], 101% (inactive) in test [5], 95.2% in test [5] (setting [6]) and 102% in test [5] (setting [7]).
For `Cc1cccn2c(=O)c(/C=C(\C#N)C(=O)NC3CCS(=O)(=O)C3)c(N3CC(C)OC(C)C3)nc12` (stereo unspecified), the GFP response vs DMSO was 97.8% (inactive) in test [1], 99.4% in test [1] (setting [6]), 99.7% in test [1] (setting [7]) and 100% (inactive) in test [3]. Also, the figures for the GFP response relative to DMSO in test [2], in test [2] (setting [8]) and in test [2] (setting [9]) were 92.8% (inactive), 96% and 92.9%, respectively. Also, the GFP response, % of DMSO is 104% (inactive) in test [4], 99.7% (inactive) in test [5], 103% in test [5] (setting [6]) and 99.7% in test [5] (setting [7]).
As for `O=C(N/N=C/c1ccccc1Cl)c1ccc(F)cc1`, the GFP response vs DMSO in test [1] was 98.2% (inactive); in test [1] (setting [6]) it was 98.1%; in test [1] (setting [7]) it was 97.2%; in test [3], 96.8% (inactive). For the same compound, the GFP response relative to DMSO in test [2] is 111% (inactive); in test [2] (setting [8]), 104%; in test [2] (setting [9]), 112%. Further, the GFP response, % of DMSO is 102% (inactive) in test [4], 105% (inactive) in test [5], 103% in test [5] (setting [6]) and 103% in test [5] (setting [7]).
With `Oc1ccc(C2Nc3cccc4cccc(c34)N2)cc1`, the GFP response vs DMSO in test [1] is 99% (inactive); in test [1] (setting [6]) it was 99.2%; in test [1] (setting [7]) it was 99.4%; in test [3] it was 97.8% (inactive). For the same compound, the GFP response relative to DMSO in test [2] is 107% (inactive); in test [2] (setting [8]), 105%; in test [2] (setting [9]) it was 111%. The GFP response, % of DMSO was 98.7% (inactive) in test [4], 100% (inactive) in test [5], 98.1% in test [5] (setting [6]) and 102% in test [5] (setting [7]).
Turning to `Cc1ccc(-n2ncc(C#N)c2/N=C/N(C)C)cc1`, the GFP response vs DMSO was 103% (inactive) in test [1], 101% in test [1] (setting [6]), 103% in test [1] (setting [7]) and 107% (inactive) in test [3]. For the same compound, the GFP response relative to DMSO was 101% (inactive) in test [2], 101% in test [2] (setting [8]) and 103% in test [2] (setting [9]). The GFP response, % of DMSO in test [4] was 94.2% (inactive); in test [5], 94.4% (inactive); in test [5] (setting [6]), 92%; in test [5] (setting [7]), 79.7%.
With `O=C(N/N=C/c1ccc(OCCCF)cc1)c1cc(OCC(F)(F)F)ccc1OCC(F)(F)F`, the GFP response vs DMSO in test [1] was 98% (inactive); in test [1] (setting [6]) it was 100%; in test [1] (setting [7]), 98.2%; in test [3], 102% (inactive). Also, the GFP response relative to DMSO in test [2] is 97.4% (inactive); in test [2] (setting [8]) it was 98.7%; in test [2] (setting [9]), 101%. For the same compound, the GFP response, % of DMSO is 97.2% (inactive) in test [4], 95.2% (inactive) in test [5], 94.8% in test [5] (setting [6]) and 97.7% in test [5] (setting [7]).
For the compound `COc1ccc(C2CC(=O)C(C(c3ccc(O)cc3)C3C(=O)CC(c4ccc(OC)cc4)CC3=O)C(=O)C2)cc1` (stereo unspecified), the GFP response vs DMSO in test [1] is 100% (inactive); in test [1] (setting [6]) it was 101%; in test [1] (setting [7]) it was 101%; in test [3], 96.6% (inactive). Further, the GFP response relative to DMSO was 93.7% (inactive) in test [2], 92% in test [2] (setting [8]) and 92% in test [2] (setting [9]). The GFP response, % of DMSO in test [4] is 101% (inactive); in test [5] it was 110% (inactive); in test [5] (setting [6]), 110%; in test [5] (setting [7]), 109%.
On to `CS(=O)(=O)N1CCc2cc(C(=O)Nc3ccc(COCC(F)(F)F)cc3)ccc21`, for which the GFP response vs DMSO is 102% (inactive) in test [1], 104% in test [1] (setting [6]), 103% in test [1] (setting [7]) and 100% (inactive) in test [3]. Also, the values for the GFP response relative to DMSO in test [2], in test [2] (setting [8]) and in test [2] (setting [9]) were 92.6% (inactive), 97.2% and 93.1%, respectively. Also, the GFP response, % of DMSO in test [4] was 96.1% (inactive); in test [5], 110% (inactive); in test [5] (setting [6]), 108%; in test [5] (setting [7]), 111%.
For the compound `COc1ccc(-c2nc(-c3ccccc3OC)no2)cc1OC`, the GFP response vs DMSO in test [1] was 100% (inactive); in test [1] (setting [6]) it was 98.8%; in test [1] (setting [7]) it was 98.6%; in test [3] it was 105% (inactive). The GFP response relative to DMSO was 102% (inactive) in test [2], 99.1% in test [2] (setting [8]) and 104% in test [2] (setting [9]). The GFP response, % of DMSO is 91.8% (inactive) in test [4], 94.4% (inactive) in test [5], 95.6% in test [5] (setting [6]) and 93.2% in test [5] (setting [7]).
As for `N#C/C(=C\c1c(N2CCCCCC2)nc2ccccn2c1=O)C(=O)NC1CCS(=O)(=O)C1` (stereo unspecified), the GFP response vs DMSO in test [1] is 99.9% (inactive); in test [1] (setting [6]), 101%; in test [1] (setting [7]) it was 99.7%; in test [3] it was 116% (inactive). Also, the GFP response relative to DMSO is 105% (inactive) in test [2], 107% in test [2] (setting [8]) and 103% in test [2] (setting [9]). The GFP response, % of DMSO was 98.7% (inactive) in test [4], 109% (inactive) in test [5], 111% in test [5] (setting [6]) and 108% in test [5] (setting [7]).
`N#CC(C(=O)NCc1ccccc1)c1nc2ccccc2nc1N1CCCC1` (stereo unspecified): the GFP response vs DMSO is 103% (inactive) in test [1], 102% in test [1] (setting [6]), 104% in test [1] (setting [7]) and 117% (inactive) in test [3]. For the same compound, the GFP response relative to DMSO in test [2] is 114% (inactive); in test [2] (setting [8]), 108%; in test [2] (setting [9]) it was 117%. The GFP response, % of DMSO was 99.6% (inactive) in test [4], 111% (inactive) in test [5], 108% in test [5] (setting [6]) and 109% in test [5] (setting [7]).
